Compound activity as filed in PubChem.
Rows were chosen to be rich in hits. Some 3.2% of all compounds tested hit in one or more screens of this group.
Biofilm kill mix – mixtures killing C. albicans biofilm. C. albicans biofilm persisters + clotrimazole, fluorescence viability; primary screen in compound mixtures of four per well. inhibition, % at 7.6 µM. 0.02% of 120,000 active;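 active = inhibition above 30.3% in the primary screen of four-compound pools, then above 30% when the compound was retested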;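 also: compounds exposed to preformed 24 h biofilms for 48 h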
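Test system: C. albicans CAF4-2 wild-type biofilms; buffer or medium: RPMI/MOPS medium, pH 7.0; schedule: 24 h biofilm formation, then 48 h compound exposure, 37 °C; detection: Alamar Blue fluorescence; measure: percent inhibition of biofilm viability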
Mcl-1 Bim block – inhibitors of Bim-Mcl-1 interaction, human | inhibition, % at 10 µM | 0.1% of 190,000 active | Bead-based flow cytometry, Bim peptide-Mcl-1 binding; in the data active = inhibition above about 40%
Target sequence (Q07820 whole entry, looked up): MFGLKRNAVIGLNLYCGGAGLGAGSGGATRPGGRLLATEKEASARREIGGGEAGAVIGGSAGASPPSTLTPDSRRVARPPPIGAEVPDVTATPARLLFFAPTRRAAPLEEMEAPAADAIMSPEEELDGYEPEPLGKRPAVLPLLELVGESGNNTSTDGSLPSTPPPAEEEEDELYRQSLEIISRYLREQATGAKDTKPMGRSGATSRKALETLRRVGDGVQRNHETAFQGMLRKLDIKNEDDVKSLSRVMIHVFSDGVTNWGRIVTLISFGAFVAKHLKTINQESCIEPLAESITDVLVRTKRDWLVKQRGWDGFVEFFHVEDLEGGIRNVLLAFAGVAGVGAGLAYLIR
14-3-3 Bad inh – disrupts binding of bovine 14-3-3 zeta to phospho-Bad peptide | TR-FRET 14-3-3zeta/Dy647-pBad peptide displacement, 1 h | inhibition, % at 21.7 µM | 0.71% of 220,000 active | P63103;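 active = inhibition above about 70%, limit read from the data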
Target sequence (P63103 whole entry, looked up): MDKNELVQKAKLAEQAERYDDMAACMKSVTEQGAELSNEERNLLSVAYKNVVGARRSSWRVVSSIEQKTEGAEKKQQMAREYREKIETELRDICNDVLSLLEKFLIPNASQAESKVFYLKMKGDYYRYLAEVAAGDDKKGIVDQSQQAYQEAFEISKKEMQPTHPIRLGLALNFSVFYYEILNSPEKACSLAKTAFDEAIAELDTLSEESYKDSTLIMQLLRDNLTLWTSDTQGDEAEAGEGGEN
Mcl1-Noxa inh – disrupts binding of human Mcl-1 to Noxa peptide | TR-FRET Mcl-1/Noxa peptide binding, 2 h | Q07820 | 1.5% of 220,000 active | inhibition, % at 21.7 µM;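 active = compounds that cut the protein-peptide binding signal by more than 50% relative to plate controls in a single-dose test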;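 also: His-tagged Mcl-1 with rhodamine Noxa BH3 peptide and terbium anti-His antibody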
Hck-Nef inh – blocks Nef-activated human Hck kinase. P08631. inhibition, % at 20 µM. Recombinant Hck-YEEI plus Nef, Z-Lyte FRET kinase assay. 0.68% of 220,000 active;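 active = Hck-Nef kinase inhibition above about 50%, limit read from the data; inactive = inhibition below that limit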
Mcl1-Bid inh – disrupts binding of human Mcl-1 to Bid peptide | Q07820 | TR-FRET Mcl-1/Bid-Dy647 peptide binding, 1536-well | inhibition, % at 21.7 µM | 0.97% of 220,000 active | AID 1021;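 active = compounds that cut the binding signal by more than half at the single screening dose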;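 also: His-tagged Mcl-1 with europium anti-His antibody binding Bid BH3 peptide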
Hits are given with their value; 0 = inactive; - = no result given; [ ] = remark or other dose.

SMILES	Biofilm kill mix	Mcl-1 Bim block	14-3-3 Bad inh	Mcl1-Noxa inh	Hck-Nef inh	Mcl1-Bid inh
NS(=O)(=O)c1ccc(NCc2ccccc2OCc2ccccc2F)cc1	-	0	82.0	0	0	0
CCc1cc(CN2CCOCC2)c(NC(=O)c2ccccc2)s1	0	0	0	0	0	0
CCNc1ccc(S(N)(=O)=O)cc1[N+](=O)[O-]	0	0	0	51.3	0	0
CCN(CC)CC(=O)NC12CC3CC(CC(C3)C1)C2	-	0	0	0	0	63
O=[N+]([O-])c1cccc(S(=O)(=O)Nc2nc3ccccc3nc2Nc2cccc(S(=O)(=O)N3CCCCC3)c2)c1	0	0	0	73.4	0	98.8
COc1cccc(OC)c1C(=O)NNC(=O)c1cccc(COc2ccc3c(c2)CCC3)c1	-	0	0	0	0	0
CC(=O)N1c2ccc([N+](=O)[O-])cc2NC(=O)CC1C (stereo not drawn)	0	0	0	0	0	0
COc1ccc(Cl)c(N2CCN(CCCNC(=O)Nc3ccc(C)cc3)CC2)c1	-	0	0	75	0	0
c1ccc(-c2ccc(OCCOCCn3cncn3)cc2)cc1	-	0	73.3	0	0	0
Cc1ccc(S(=O)(=O)NN2C(=O)/C(=C/c3cccn3C)SC2=S)cc1	0	0	0	53.7	0	0
COC(=O)c1ccc(N2C(=O)CC(Sc3n[nH]c(C)n3)C2=O)cc1 (stereo not drawn)	-	0	0	52.8	0	0
CC1(C)Cc2ccccc2/C(=C/C(=O)N2CCCCCC2)N1	-	0	73.9	0	0	0
Cc1ccc(N2CC(C(=O)Nc3ccc(N(C)C)cc3)CC2=O)cc1C (stereo not drawn)	-	0	0	75	0	0
COC(=O)C(NNc1ccccc1)(NC(=O)c1cccc(F)c1)C(F)(F)F (stereo not drawn)	-	0	0	0	0	0
O=C(O)c1ccccc1NC(=S)NC(=O)c1sc2ccccc2c1Cl	0	0	0	58	0	0
CC(O)CNC(=O)C1CCN(Cc2ccc(OCc3ccccc3)cc2)CC1 (stereo not drawn)	-	0	0	0	0	63
O=C1c2ccccc2C(=O)C1c1ccnc2ccccc12	0	0	0	0	0	0
C/C(=N\NC(=O)c1cccc([N+](=O)[O-])c1)c1ccco1	0	-	0	0	0	0
CCCn1nnnc1SCC(=O)N1CCN(C(=O)c2ccco2)CC1	-	0	0	0	0	0
CCOc1ccc(NC(=O)CN2C(=O)/C(=C3\SC(=S)N(C4CCS(=O)(=O)C4)C3=O)c3ccccc32)cc1 (stereo not drawn)	0	-	0	68	74	81
CCOc1ccc(C(=O)Nc2cccc(-c3nc4cccnc4o3)c2)cc1Cl	-	0	0	0	0	50.9
COc1cc(/C=N/NC(=O)CN(Cc2ccccc2)S(=O)(=O)c2ccc3c(c2)OCCO3)ccc1O	0	0	0	0	0	0
O=C(c1cnccn1)N1CCN(c2ccccc2F)CC1	0	57	0	0	0	0
COc1ccc(/C=N/NC(=O)C2C3CCCCC32C)cc1OC (stereo not drawn)	0	0	0	0	0	0
Cc1nn(-c2ccccc2)c(Cl)c1/C=N/Nc1ccc(S(=O)(=O)Nc2ccccc2C(=O)O)cc1[N+](=O)[O-]	-	0	88[fluorescence artefact?]	105	0	100
SMILES	Biofilm kill mix	Mcl-1 Bim block	14-3-3 Bad inh	Mcl1-Noxa inh	Hck-Nef inh	Mcl1-Bid inh
COc1ccc(NC(=O)/C(C#N)=C/c2ccc(Br)o2)cc1	-	0	0	57.6	0	0
Cn1c(=O)oc2cc(S(=O)(=O)N3CCC(C(=O)NCCc4ccccc4)CC3)ccc21	0	-	0	0	0	0
Nc1nc(=S)c2ncn(C3OC(CO)C(O)C3O)c2[nH]1 (stereo not drawn)	0	-	0	88.7	0	0
CC(C)(C)c1cc(C(c2cccnc2)N2CCN(CCO)CC2)cc(C(C)(C)C)c1O (stereo not drawn)	-	0	0	0	0	55
CCOc1ccc(N=Nc2c(N)[nH][nH]c2=O)cc1	0	0	0	0	0	0
Cc1ccc(O)c(NC(=S)NC(=O)C(C)C)c1	0	-	0	0	0	0
CCOc1cc(/C=C2\C(=O)NN(c3ccccc3)C2=O)cc([N+](=O)[O-])c1O	0	0	0	51	0	0
CS(=O)(=O)NCc1nnc(SCc2c(F)cccc2Cl)o1	0	0	0	0	0	0
CC(=O)NC(=S)Nc1ccc(NC(=S)NC(=O)/C=C/c2ccco2)cc1	0	-	0	65.6	0	0
CCOC(=O)c1c(-c2ccc(C)cc2)csc1NC(=O)/C(C#N)=C/c1ccc(O)c(OC)c1	0	0	0	89.9	0	0
COc1ccc(CC(=O)n2nc(-c3ccccc3)nc2NCc2ccco2)cc1	-	0	78.0	0	0	0
COc1ccc(-c2nc(C#N)c(NCCCN(C)C)o2)cc1OC	-	0	0	0	0	0
COc1cccc(C(=O)N2CCN(Cc3ccccn3)CC2)c1OC	-	0	0	0	0	68
CCn1c(Cc2ccc(OC)cc2)nnc1SCC(=O)Nc1nc2ccccc2s1	-	0	0	0	0	0
COc1ccc(OC)c(/C=N/c2oc(-c3ccco3)c(-c3ccco3)c2C#N)c1	-	0	0	77.2	0	0
COc1ccc2c(=O)c3c(=O)n(-c4ccc(C)cc4)c(-c4ccccc4)nc3oc2c1	0	-	0	81.0	0	0
Cn1c(-c2ccc(F)cc2)cnc1NCc1ccc(F)cc1	-	0	80	0	0	0
Clc1ccc(OCCCn2cncn2)cc1Cl	-	0	85.9	0	0	55.6
CNC(=O)c1cc(NC(=O)CCn2nc(-c3ccccc3)c3ccccc3c2=O)ccc1OC	0	-	0	0	0	0
COC(=O)c1cc(Br)c(=O)n(-c2ccc(F)cc2)c1	-	0	0	0	0	0
O=C(CSc1ccc(Cl)cc1)Nc1cc(-c2nc3ncccc3o2)ccc1Cl	0	0	0	0	0	0
COc1ccc(-c2ccc3c(N)c(C(=O)NC(C)C)sc3n2)cc1OC	0	-	0	0	0	0
O=C(CN1C(=O)/C(=C\c2cccc(F)c2)Oc2ccccc21)N1CCN(c2ccccn2)CC1	0	0	0	0	0	54
NC(=O)CSc1cn(Cc2ccc(F)cc2)c2ccccc12	0	0	0	0	0	0
COc1ccc(OCC(=O)Nc2sc3c(c2C(=O)NCC2CCCO2)CCC3)cc1 (stereo not drawn)	-	0	0	0	0	0
SMILES	Biofilm kill mix	Mcl-1 Bim block	14-3-3 Bad inh	Mcl1-Noxa inh	Hck-Nef inh	Mcl1-Bid inh
O=C(/C=C/c1cccc([N+](=O)[O-])c1)c1cccs1	0	0	0	0	0	0
C=CCOC(=O)/C(=C/c1ccco1)NC(=O)/C=C/c1ccccc1	-	-	0	0	0	89
Cc1cccc(CSCC(=O)NCc2ccc(S(N)(=O)=O)cc2)c1	0	0	0	0	0	0
O=C(CCc1nnc(-c2ccsc2)o1)N1CCc2c(Cl)cccc2C1	0	0	0	0	0	0
O=C(O)CC(=O)NC12CC3CC(CC(C3)C1)C2	-	0	0	0	0	0
N=c1c(-c2nc3ccccc3[nH]2)cc(C(=O)c2cccs2)nn1-c1ccc(Cl)cc1	-	-	-	-	0	-
